Measured values: ChEMBL document CHEMBL1140647, “Synthesis and evaluation of potent and selective beta3 adrenergic receptor agonists containing heterobiaryl carboxylic acids” (Bioorg Med Chem Lett, 2007)

Tests used:
Homo sapiens [1] = species: Homo sapiens; experiment: Selectivity ratio of pEC50 for human beta-3 adrenergic receptor over beta-1 adrenergic receptor
How it was run: (§1)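 Ratio of […]. pEC50 values come from cAMP accumulation in CHO cells expressing cloned human β1, β2 or β3 receptors.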

[2] = Plasma clearance in dog at 0.2 mg/kg, iv; format: ADME, organism-based, Canis lupus familiaris; parameters: dose 0.2 mg/kg, route intravenous
How it was run: (§2)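 Single intravenous dose of 0.2 mg/kg. Plasma drug levels measured by LC–MS/MS, and clearance and half-life derived from them.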

[3] = target: T1, Beta-2 adrenergic receptor (Homo sapiens, UniProt P07550); experiment: Agonist activity at human beta-2 adrenergic receptor expressed in CHO cells assessed as cAMP accumulation relative to R-(-)-isoproterenol; format: functional, cell-based
How it was run: (§3)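 cAMP accumulation measured in CHO cells expressing the cloned human receptor subtype. Potency given as pEC50; Emax is the fitted maximal response of the concentration-response, expressed as percent of the maximal response to R-(−)-isoproterenol. Values are from n ≥ 3 experiments unless noted (some n = 2), with standard deviation within 10%.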
Target sequence in this assay (P07550 whole entry, looked up): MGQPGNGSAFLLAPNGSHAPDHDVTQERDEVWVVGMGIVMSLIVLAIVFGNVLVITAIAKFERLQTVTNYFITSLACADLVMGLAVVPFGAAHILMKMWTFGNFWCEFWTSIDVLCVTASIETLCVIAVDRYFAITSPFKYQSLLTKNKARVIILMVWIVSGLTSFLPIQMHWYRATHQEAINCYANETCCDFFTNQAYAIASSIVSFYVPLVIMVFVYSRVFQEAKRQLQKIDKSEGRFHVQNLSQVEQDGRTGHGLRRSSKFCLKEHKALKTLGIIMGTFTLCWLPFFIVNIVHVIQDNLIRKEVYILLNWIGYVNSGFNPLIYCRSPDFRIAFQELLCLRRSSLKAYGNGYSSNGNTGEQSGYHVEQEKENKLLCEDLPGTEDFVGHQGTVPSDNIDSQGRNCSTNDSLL

[4] = target: T2, Beta-3 adrenergic receptor (Homo sapiens, UniProt P13945); experiment: Agonist activity at human beta-3 adrenergic receptor expressed in CHO cells assessed as cAMP accumulation relative to R-(-)-isoproterenol; format: functional, cell-based; how it was run: as §3
Target sequence in this assay (P13945 whole entry, looked up): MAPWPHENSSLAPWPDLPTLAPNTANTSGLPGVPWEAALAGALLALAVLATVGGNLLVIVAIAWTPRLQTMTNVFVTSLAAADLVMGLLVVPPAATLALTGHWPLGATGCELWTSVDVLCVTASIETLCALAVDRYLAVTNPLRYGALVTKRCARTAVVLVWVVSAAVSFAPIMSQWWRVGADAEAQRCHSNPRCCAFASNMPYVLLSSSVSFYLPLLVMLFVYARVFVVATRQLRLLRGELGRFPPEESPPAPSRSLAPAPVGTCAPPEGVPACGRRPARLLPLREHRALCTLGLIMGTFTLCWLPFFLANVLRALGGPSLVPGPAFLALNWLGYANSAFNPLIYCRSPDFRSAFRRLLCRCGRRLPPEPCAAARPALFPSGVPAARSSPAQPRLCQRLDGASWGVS

Homo sapiens [5] = species: Homo sapiens; experiment: Selectivity ratio of pEC50 for human beta3 adrenergic receptor over beta-2 adrenergic receptor; how it was run: as §1
[6] = target: T2, Beta-3 adrenergic receptor; experiment: Agonist activity at human beta-3 adrenergic receptor expressed in CHO cells assessed as cAMP accumulation; format: functional, cell-based; how it was run: as §3
Target sequence in this assay (P13945 whole entry): as the sequence (P13945 whole entry, looked up) above

[7] = target: T3, Beta-1 adrenergic receptor (Homo sapiens, UniProt P08588); experiment: Agonist activity at human beta-1 adrenergic receptor expressed in CHO cells assessed as cAMP accumulation relative to R-(-)-isoproterenol; format: functional, cell-based; how it was run: as §3
Target sequence in this assay (P08588 whole entry, looked up): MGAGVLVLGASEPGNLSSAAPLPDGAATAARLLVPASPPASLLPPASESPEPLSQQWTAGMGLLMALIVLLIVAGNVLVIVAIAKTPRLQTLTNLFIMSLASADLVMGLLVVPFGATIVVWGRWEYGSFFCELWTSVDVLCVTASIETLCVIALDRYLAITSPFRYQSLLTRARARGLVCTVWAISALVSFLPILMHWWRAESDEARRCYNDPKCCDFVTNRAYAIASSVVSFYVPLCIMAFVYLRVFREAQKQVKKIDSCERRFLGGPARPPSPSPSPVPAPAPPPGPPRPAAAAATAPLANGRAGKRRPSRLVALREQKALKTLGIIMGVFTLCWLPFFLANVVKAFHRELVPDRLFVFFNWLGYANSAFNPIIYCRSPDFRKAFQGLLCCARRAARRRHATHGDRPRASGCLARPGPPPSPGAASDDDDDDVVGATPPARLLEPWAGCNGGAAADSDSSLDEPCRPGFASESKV

[8] = target: T1, Beta-2 adrenergic receptor; experiment: Agonist activity at human beta-2 adrenergic receptor expressed in CHO cells assessed as cAMP accumulation; format: functional, cell-based; how it was run: as §3
Target sequence in this assay (P07550 whole entry): as the sequence (P07550 whole entry, looked up) above

[9] = target: T3, Beta-1 adrenergic receptor; experiment: Agonist activity at human beta-1 adrenergic receptor expressed in CHO cells assessed as cAMP accumulation; format: functional, cell-based; how it was run: as §3
Target sequence in this assay (P08588 whole entry): as the sequence (P08588 whole entry, looked up) above

[10] = Half life in dog at 0.2 mg/kg, iv; format: ADME, organism-based, Canis lupus familiaris; parameters: dose 0.2 mg/kg, route intravenous; conditions: in vivo; how it was run: as §2
Mus musculus [11] = experiment: Reduction of glucose level in db/db mouse serum at 1 mg/kg, po bid for 14 days; format: functional
How it was run: (§4)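 Male db/db mice, 60 days old at the start of dosing, 10 per group. Dosed by oral gavage twice daily for 14 days in 0.025 M methanesulfonic acid vehicle, with dosing solutions prepared fresh daily. Day 0 baseline taken from 10 exsanguinated mice. Mice were sacrificed on days 7 and 14, and serum glucose was measured on an automated chemistry analyzer against vehicle-treated mice.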

Mus musculus [12] = experiment: Reduction of glucose level in db/db mouse serum at 0.03 mg/kg, po bid for 14 days; format: functional; how it was run: as §4
Mus musculus [13] = experiment: Reduction of glucose level in db/db mouse serum at 0.3 mg/kg, po bid for 14 days; format: functional; how it was run: as §4
Mus musculus [14] = experiment: Reduction of glucose level in db/db mouse serum at 0.1 mg/kg, po bid for 14 days; format: functional; how it was run: as §4

Structure (SMILES)	Selectivity ratio (Homo sapiens [1])	clearance [2] [mL/min/kg]	Emax [3] [%]	Emax [4] [%]	Selectivity ratio (Homo sapiens [5])	EC50 [6] [nM]	Emax [7] [%]	EC50 [8] [nM]	EC50 [9] [nM]	half-life [10] [h]	Activity (Mus musculus [11]) [mg/dL]	Activity (Mus musculus [12]) [mg/dL]	Activity (Mus musculus [13]) [mg/dL]	Activity (Mus musculus [14]) [mg/dL]
C[C@H](CNc1cccc(-c2nc(C(=O)O)cs2)c1)NC[C@H](O)c1cccc(Cl)c1	100	5.3	48	97	200	0.794	21	158	79.4	≤ 1				
C[C@H](CNc1cccc(-c2occc2C(=O)O)c1)NC[C@H](O)c1cccc(Cl)c1	400	5.3	38	87	500	0.251	14	126	100	≤ 1				
O=C(O)c1ccoc1-c1cccc(NCCNC[C@H](O)c2cccc(Cl)c2)c1	630	0.65	< 5	91	320	7.94	< 5	2510	5010	6.1	183	376	191	255
C[C@H](CNc1cccc(-c2ocnc2C(=O)O)c1)NC[C@H](O)c1cccc(Cl)c1	100	5.3	49	102	79	3.98	14	316	398	≤ 1				
C[C@H](CNc1ccc(-c2csc(C(=O)O)n2)cc1)NC[C@H](O)c1cccc(Cl)c1	8		63	100	32	1.58	19	50.1	12					
O=C(O)c1ccsc1-c1cccc(NCCNC[C@H](O)c2cccc(Cl)c2)c1	3200	1.5	< 5	103	4000	1.26	< 2	5010	3980	1.6				
C[C@H](CNc1cccc(-c2sccc2C(=O)O)c1)NC[C@H](O)c1cccc(Cl)c1	20000	5.3	9	85	13000	0.0631	< 7	794	1260	≤ 1				
C[C@H](CNc1cccc(-c2nc(C(=O)O)co2)c1)NC[C@H](O)c1cccc(Cl)c1	10		39	115	8	15.8	30	126	158					
C[C@H](CNc1cccc(-c2csc(C(=O)O)n2)c1)NC[C@H](O)c1cccc(Cl)c1	50		76	97	50	2	20	100	100					
C[C@H](CNc1ccc(CCC(=O)O)cc1)NC[C@H](O)c1cccc(Cl)c1	10				16									
C[C@H](CNc1ccc(-c2nc(C(=O)O)co2)cc1)NC[C@H](O)c1cccc(Cl)c1	0.8		53	92	6	15.8	23	100	12.6					
C[C@H](CNc1ccc(-c2ocnc2C(=O)O)cc1)NC[C@H](O)c1cccc(Cl)c1	20	5.3	55	90	320	1.26	24	398	25.1	≤ 1				
C[C@H](CNc1ccc(-c2nc(C(=O)O)cs2)cc1)NC[C@H](O)c1cccc(Cl)c1	3		41	100	8	6.31	21	50.1	20					
C[C@H](CNc1ccc(-c2sccc2C(=O)O)cc1)NC[C@H](O)c1cccc(Cl)c1	250		19	96	1600	0.398	14	631	100					
C[C@H](CNc1ccc(-c2occc2C(=O)O)cc1)NC[C@H](O)c1cccc(Cl)c1	63	5.3	36	85	250	0.316	18	79.4	20	≤ 1				
C[C@H](CNc1ccc(CC(=O)O)cc1)NC[C@H](O)c1cccc(Cl)c1	5				3									
